Calls of active or inactive are those of the source. No cut-off for these calls is given here.
How the values were obtained:
[1] = target: Sodium-dependent dopamine transporter (Rattus norvegicus, UniProt P23977); assay: Displacement of 3H-WIN-35428 from DAT in rat striata after 120 mins
Rattus norvegicus [2] = assay: Wake promoting activity in rat assessed as total time awake at 100 mg/kg, ip over a period of 3 hrs after dosing; format: functional; conditions: route intraperitoneal
Plasma [3] = assay: Cmax in rat plasma assessed as 9H-fluoren-9-ol at 116 mg/kg, ip; format: ADME, organism-based; parameters: dose 116 mg/kg, route intraperitoneal; conditions: in vivo
In short: (§1)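 Rats received the parent compound at 116 mg/kg ip in 0.5% methylcellulose/0.2% Tween 80. The metabolite was measured in plasma and brain over time. Cmax is given in ng/g, Tmax in h, and AUC0-t in ng h/g. Values are mean ± SEM, n = 3.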

Plasma [4] = assay: Tmax in rat plasma assessed as 9H-fluoren-9-ol at 116 mg/kg, ip; format: ADME, organism-based; parameters: dose 116 mg/kg, route intraperitoneal; conditions: in vivo; in short: as §1
Plasma [5] = assay: AUC (0 to t) in rat plasma assessed as 9H-fluoren-9-ol at 116 mg/kg, ip; format: ADME, organism-based; parameters: dose 116 mg/kg, route intraperitoneal; conditions: in vivo; in short: as §1
Brain [6] = assay: Cmax in rat brain assessed as 9H-fluoren-9-ol at 116 mg/kg, ip; format: ADME, organism-based; parameters: dose 116 mg/kg, route intraperitoneal; conditions: in vivo; in short: as §1
Brain [7] = assay: Tmax in rat brain assessed as 9H-fluoren-9-ol at 116 mg/kg, ip; format: ADME, organism-based; parameters: dose 116 mg/kg, route intraperitoneal; conditions: in vivo; in short: as §1
Brain [8] = assay: AUC (0 to t) in rat brain assessed as 9H-fluoren-9-ol at 116 mg/kg, ip; format: ADME, organism-based; parameters: dose 116 mg/kg, route intraperitoneal; conditions: in vivo; in short: as §1
Plasma [9] = assay: Cmax in rat plasma assessed as 9H-fluoren-9-one at 116 mg/kg, ip; format: ADME, organism-based; parameters: dose 116 mg/kg, route intraperitoneal; conditions: in vivo; in short: as §1
Plasma [10] = assay: Tmax in rat plasma assessed as 9H-fluoren-9-one at 116 mg/kg, ip; format: ADME, organism-based; parameters: dose 116 mg/kg, route intraperitoneal; conditions: in vivo; in short: as §1
Plasma [11] = assay: AUC (0 to t) in rat plasma assessed as 9H-fluoren-9-one at 116 mg/kg, ip; format: ADME, organism-based; parameters: dose 116 mg/kg, route intraperitoneal; conditions: in vivo; in short: as §1
Brain [12] = assay: Cmax in rat brain assessed as 9H-fluoren-9-one at 116 mg/kg, ip; format: ADME, organism-based; parameters: dose 116 mg/kg, route intraperitoneal; conditions: in vivo; in short: as §1
Brain [13] = assay: Tmax in rat brain assessed as 9H-fluoren-9-one at 116 mg/kg, ip; format: ADME, organism-based; parameters: dose 116 mg/kg, route intraperitoneal; conditions: in vivo; in short: as §1
Brain [14] = assay: AUC (0 to t) in rat brain assessed as 9H-fluoren-9-one at 116 mg/kg, ip; format: ADME, organism-based; parameters: dose 116 mg/kg, route intraperitoneal; conditions: in vivo; in short: as §1
Cytochrome P450 2C19 = Cytochrome P450 2C19 (Homo sapiens, UniProt P33261); assay: Inhibition of CYP2C19; format: ADME
Chain of Cytochrome P450 2C19 (P33261 whole entry): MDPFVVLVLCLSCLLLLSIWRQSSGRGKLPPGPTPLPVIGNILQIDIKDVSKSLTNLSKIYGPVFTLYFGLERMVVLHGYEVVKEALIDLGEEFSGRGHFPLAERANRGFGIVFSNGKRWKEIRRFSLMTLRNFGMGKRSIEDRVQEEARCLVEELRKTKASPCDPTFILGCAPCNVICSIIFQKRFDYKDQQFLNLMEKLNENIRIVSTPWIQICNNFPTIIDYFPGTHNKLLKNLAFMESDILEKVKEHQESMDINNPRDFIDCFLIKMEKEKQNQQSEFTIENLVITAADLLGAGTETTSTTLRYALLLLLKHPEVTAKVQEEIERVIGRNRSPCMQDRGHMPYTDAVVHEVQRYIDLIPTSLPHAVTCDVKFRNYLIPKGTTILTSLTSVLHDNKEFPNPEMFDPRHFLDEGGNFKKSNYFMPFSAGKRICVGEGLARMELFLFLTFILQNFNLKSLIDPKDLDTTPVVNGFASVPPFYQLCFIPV

Canis familiaris = species on record: Canis familiaris; assay: Wake promoting activity in dog; format: functional, organism-based; conditions: Canis lupus familiaris
CYP2C19 = CYP2C19 (Homo sapiens, UniProt P33261); assay: Inhibition of CYP2C19 at 10 uM; format: ADME
Chain of CYP2C19 (P33261 whole entry): as above

Rattus norvegicus [15] = assay: Wake promoting activity in rat assessed as total time awake at 30 mg/kg, ip over a period of 3 hrs after dosing; format: functional; conditions: route intraperitoneal
[16] = Cmax in rat plasma at 116 mg/kg, ip; format: ADME, organism-based; parameters: dose 116 mg/kg, route intraperitoneal
[17] = Tmax in rat plasma at 116 mg/kg, ip; format: ADME, organism-based; parameters: dose 116 mg/kg, route intraperitoneal
Plasma [18] = assay: AUC (0 to t) in rat plasma at 116 mg/kg, ip; format: ADME, organism-based; parameters: dose 116 mg/kg, route intraperitoneal; conditions: in vivo
[19] = Cmax in rat brain at 116 mg/kg, ip; format: ADME, organism-based; parameters: dose 116 mg/kg, route intraperitoneal
[20] = Tmax in rat brain at 116 mg/kg, ip; format: ADME, organism-based; parameters: dose 116 mg/kg, route intraperitoneal
Brain [21] = assay: AUC (0 to t) in rat brain at 116 mg/kg, ip; format: ADME, organism-based; parameters: dose 116 mg/kg, route intraperitoneal; conditions: in vivo
Cytochrome P450 3A4 = Cytochrome P450 3A4 (Homo sapiens, UniProt P08684); assay: Inhibition of CYP3A4; format: ADME
Chain of Cytochrome P450 3A4 (P08684 whole entry): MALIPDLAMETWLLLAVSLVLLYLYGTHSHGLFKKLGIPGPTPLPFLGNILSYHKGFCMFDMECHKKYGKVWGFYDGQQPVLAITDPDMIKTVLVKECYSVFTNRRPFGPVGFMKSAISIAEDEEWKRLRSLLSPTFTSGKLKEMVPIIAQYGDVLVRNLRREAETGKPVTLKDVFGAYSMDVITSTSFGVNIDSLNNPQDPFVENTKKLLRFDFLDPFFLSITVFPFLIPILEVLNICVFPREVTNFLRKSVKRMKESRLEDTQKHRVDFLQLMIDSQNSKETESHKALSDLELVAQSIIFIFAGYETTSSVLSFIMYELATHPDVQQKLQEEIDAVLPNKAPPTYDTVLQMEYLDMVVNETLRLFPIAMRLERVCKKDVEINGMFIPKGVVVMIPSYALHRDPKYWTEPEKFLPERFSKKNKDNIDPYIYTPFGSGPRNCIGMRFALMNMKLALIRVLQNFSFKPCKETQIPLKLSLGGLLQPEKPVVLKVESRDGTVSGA

Cytochrome P450 2D6 = Cytochrome P450 2D6 (Homo sapiens, UniProt P10635); assay: Inhibition of CYP2D6; format: ADME
Chain of Cytochrome P450 2D6 (P10635 whole entry): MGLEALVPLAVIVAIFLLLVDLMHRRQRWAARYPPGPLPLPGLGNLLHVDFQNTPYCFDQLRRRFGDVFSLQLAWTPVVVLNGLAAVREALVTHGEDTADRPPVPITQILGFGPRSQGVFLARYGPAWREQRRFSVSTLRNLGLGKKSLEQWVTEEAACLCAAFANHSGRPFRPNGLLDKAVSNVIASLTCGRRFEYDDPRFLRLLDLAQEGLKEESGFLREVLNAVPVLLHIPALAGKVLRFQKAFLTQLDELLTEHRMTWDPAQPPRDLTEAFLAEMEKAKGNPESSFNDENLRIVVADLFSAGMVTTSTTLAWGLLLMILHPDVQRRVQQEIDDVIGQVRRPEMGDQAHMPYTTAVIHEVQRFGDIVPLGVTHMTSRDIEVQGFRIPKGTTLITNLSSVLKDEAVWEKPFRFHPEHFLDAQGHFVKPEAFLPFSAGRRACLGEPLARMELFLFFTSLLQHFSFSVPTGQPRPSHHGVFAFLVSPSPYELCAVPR

Plasma [22] = assay: Plasma concentration in human at efficacious dose; format: ADME, cell-free

Chain of Sodium-dependent dopamine transporter (P23977 whole entry): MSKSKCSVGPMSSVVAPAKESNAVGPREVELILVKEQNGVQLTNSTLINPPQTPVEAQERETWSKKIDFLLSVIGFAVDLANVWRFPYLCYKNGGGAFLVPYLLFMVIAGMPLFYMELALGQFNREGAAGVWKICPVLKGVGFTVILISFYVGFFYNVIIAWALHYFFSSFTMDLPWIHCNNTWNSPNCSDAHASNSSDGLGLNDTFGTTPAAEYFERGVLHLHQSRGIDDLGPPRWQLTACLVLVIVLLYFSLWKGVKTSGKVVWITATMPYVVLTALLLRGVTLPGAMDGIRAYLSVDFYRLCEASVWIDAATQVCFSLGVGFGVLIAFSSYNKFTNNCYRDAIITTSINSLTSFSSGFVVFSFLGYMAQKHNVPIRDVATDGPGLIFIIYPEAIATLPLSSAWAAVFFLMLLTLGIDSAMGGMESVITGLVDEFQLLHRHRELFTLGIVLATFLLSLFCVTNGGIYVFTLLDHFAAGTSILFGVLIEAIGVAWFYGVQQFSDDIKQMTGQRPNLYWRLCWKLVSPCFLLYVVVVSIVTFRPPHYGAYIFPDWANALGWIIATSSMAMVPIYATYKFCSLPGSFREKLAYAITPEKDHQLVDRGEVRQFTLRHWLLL

Compound	IC50 [1] [µM]	Time (Rattus norvegicus [2]) [min]	IC50 (Cytochrome P450 2C19) [µM]	Activity (Canis familiaris)	further results
OC1c2ccccc2-c2ccccc21	9	163			Cmax (Plasma [3]): 263 ng/g; Tmax (Plasma [4]): 120 min; AUCt (Plasma [5]): 1081 ng·h/g; Cmax (Brain [6]): 4384 ng/g; Tmax (Brain [7]): 48 min; AUCt (Brain [8]): 11639 ng·h/g
O=C1c2ccccc2-c2ccccc21					Cmax (Plasma [9]): 255 ng/g; Tmax (Plasma [10]): 72 min; AUCt (Plasma [11]): 939 ng·h/g; Cmax (Brain [12]): 971 ng/g; Tmax (Brain [13]): 48 min; AUCt (Brain [14]): 2349 ng·h/g
C[C@H](NC(=O)C[S+]([O-])C1c2ccccc2-c2ccccc21)C(N)=O (mixture of isomers)	> 100	151	> 100	inactive	
NC(=O)[C@H](CO)NC(=O)C[S+]([O-])C1c2ccccc2-c2ccccc21 (mixture of isomers)	> 100	136	> 100	inactive	
NC(=O)[C@@H]1CCCN1C(=O)C[S+]([O-])C1c2ccccc2-c2ccccc21 (mixture of isomers)	> 100	169	> 100	inactive	
NC(=O)C[S+]([O-])C1c2ccccc2-c2ccccc21 (racemic)	> 100	116	> 100	inactive	
CC1([S+]([O-])CC(N)=O)c2ccccc2-c2ccccc21 (racemic)	> 100	71			inhibition at 10 µM (CYP2C19): 26%
CNC(=O)C[S+]([O-])C1c2ccccc2-c2ccccc21 (racemic)	> 100	83		inactive	inhibition at 10 µM (CYP2C19): 48%
O=C(C[S+]([O-])C1c2ccccc2-c2ccccc21)NCCO (racemic)	> 100	167	> 100	inactive	
CCN(CC)C(=O)C[S+]([O-])C1c2ccccc2-c2ccccc21 (racemic)	> 100	99	> 100	inactive	
O=C(C[S+]([O-])C1c2ccccc2-c2ccccc21)N1CCOCC1 (racemic)	> 100			inactive	Time (Rattus norvegicus [15]): 158 min; inhibition at 10 µM (CYP2C19): 30%
O=C(C[S+]([O-])C1c2ccccc2-c2ccccc21)N1CCNCC1 (racemic)	> 100		> 100	inactive	Time (Rattus norvegicus [15]): 119 min
CC(=O)N1CCN(C(=O)C[S+]([O-])C2c3ccccc3-c3ccccc32)CC1 (racemic)	> 100		> 100	inactive	Time (Rattus norvegicus [15]): 146 min; Cmax [16]: 6290 ng/g; Tmax [17]: 48 min; AUCt (Plasma [18]): 7501 ng·h/g; Cmax [19]: 416 ng/g; Tmax [20]: 48 min; AUCt (Brain [21]): 295 ng·h/g
NC(=O)CNC(=O)C[S+]([O-])C1c2ccccc2-c2ccccc21 (racemic)	> 100	140	> 100	inactive	
NC(=O)C[S+]([O-])C(c1ccccc1)c1ccccc1 (racemic) [MODAFINIL]		117		inactive	inhibition (INH) (Cytochrome P450 3A4): Not Active; inhibition (INH) (Cytochrome P450 2D6): Not Active; concentration (Plasma [22]): > 30 µM
